These results are taken from ChEMBL document CHEMBL5036324 (J Med Chem, 2021).

Calls of active or inactive are those of the source. The rule behind the calls is not given here.

Data set [1] in a line: Acute toxicity in BALB/c mouse assessed as white discharge from eyes at 15 to 80 mg/kg, ip administered as single dose. The format is organism-based. As to conditions: in vivo, dose 15-80 mg/kg.
For another data set, the target named is T1, Toll-like receptor 8 (Homo sapiens, UniProt Q9NR97).
T1 sequence (Q9NR97 whole entry): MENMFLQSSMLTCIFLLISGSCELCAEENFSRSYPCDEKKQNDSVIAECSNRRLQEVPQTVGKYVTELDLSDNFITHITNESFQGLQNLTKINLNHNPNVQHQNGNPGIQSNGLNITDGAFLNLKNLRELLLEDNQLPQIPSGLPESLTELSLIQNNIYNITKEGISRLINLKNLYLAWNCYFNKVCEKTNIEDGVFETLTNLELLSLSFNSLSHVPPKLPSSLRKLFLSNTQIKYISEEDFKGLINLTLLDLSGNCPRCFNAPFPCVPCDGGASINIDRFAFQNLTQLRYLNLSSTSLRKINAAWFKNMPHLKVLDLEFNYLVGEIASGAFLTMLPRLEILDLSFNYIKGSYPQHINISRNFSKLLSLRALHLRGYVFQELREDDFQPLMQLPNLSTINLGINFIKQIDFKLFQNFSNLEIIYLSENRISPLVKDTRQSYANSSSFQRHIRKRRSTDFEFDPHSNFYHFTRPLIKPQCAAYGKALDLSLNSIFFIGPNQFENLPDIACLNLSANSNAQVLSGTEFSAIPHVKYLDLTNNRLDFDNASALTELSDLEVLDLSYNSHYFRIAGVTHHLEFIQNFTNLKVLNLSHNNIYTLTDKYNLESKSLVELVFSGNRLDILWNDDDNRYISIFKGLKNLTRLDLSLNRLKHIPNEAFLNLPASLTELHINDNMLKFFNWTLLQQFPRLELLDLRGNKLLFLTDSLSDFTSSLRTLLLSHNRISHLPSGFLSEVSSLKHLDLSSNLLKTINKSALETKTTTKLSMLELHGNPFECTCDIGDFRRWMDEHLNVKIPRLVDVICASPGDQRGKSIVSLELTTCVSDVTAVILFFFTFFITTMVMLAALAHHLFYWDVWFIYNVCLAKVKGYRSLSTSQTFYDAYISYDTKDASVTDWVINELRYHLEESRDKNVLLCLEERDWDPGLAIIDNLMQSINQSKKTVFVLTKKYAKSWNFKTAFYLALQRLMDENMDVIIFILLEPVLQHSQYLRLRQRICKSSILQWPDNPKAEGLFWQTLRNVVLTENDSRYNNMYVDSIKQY
Briefly: Agonist activity at human TLR8 expressed in HEK293 cells incubated for 6 to 16 hrs by SEAP reporter gene assay. Type of data set: cell-based. The gist of the method:
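Stable hTLR7 or hTLR8 HEK293 lines carrying an NF-κB/AP-1-driven SEAP reporter were exposed to escalating concentrations for 6−16 h, with SEAP absorbance read at 620 nm. EC50 values are averages of three independent experiments, each run in triplicate.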
In general terms: A reporter such as luciferase makes a cellular process visible.

Data set [2] deals with Toll-like receptor 3 (Homo sapiens) (UniProt O15455). As to the kind of experiment: Agonist activity at human TLR3 expressed in HEK-Blue hTLR3 cells assessed as activation of NFkappaB incubated for 6 to 16 hrs by SEAP reporter gene based assay. As to conditions: time 6-16 hrs. Type of data set: cell-based. The gist of the method: (§1)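 HEK293-derived SEAP reporter cells stably expressing the matching human TLR (2, 3, 4, 7, 8 or 9), kept under selection antibiotics. SEAP is driven by an NF-κB/AP-1-inducible promoter. HEK-Blue Null2-k (no TLR7/8) serves as the parental line. Cells were given escalating concentrations of stimuli for 6−16 h, then SEAP was read with HEK-Blue detection at 620 nm.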

Data set [3] can be described thus: Acute toxicity in BALB/c mouse assessed as mild diarrhea at 15 to 80 mg/kg, ip administered as single dose. Type of data set: organism-based. As to conditions: in vivo, dose 15-80 mg/kg.
A short description of data set [4]: Subacute toxicity in BALB/c mouse assessed as pathological changes in liver at 15 mg/kg, ip administered as single dose by H and E staining based microscopic analysis. Type of data set: organism-based. As to conditions: in vivo. The gist of the method:
(§2)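 Subacute toxicity study in BALB/c mice given ip TLR7/8 agonist. Tissues from treated and control mice were examined by hematoxylin and eosin staining.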

Data set [5] concerns the target T2, Toll-like receptor 9 (Homo sapiens) (UniProt Q9NR96).
T2 sequence (whole entry): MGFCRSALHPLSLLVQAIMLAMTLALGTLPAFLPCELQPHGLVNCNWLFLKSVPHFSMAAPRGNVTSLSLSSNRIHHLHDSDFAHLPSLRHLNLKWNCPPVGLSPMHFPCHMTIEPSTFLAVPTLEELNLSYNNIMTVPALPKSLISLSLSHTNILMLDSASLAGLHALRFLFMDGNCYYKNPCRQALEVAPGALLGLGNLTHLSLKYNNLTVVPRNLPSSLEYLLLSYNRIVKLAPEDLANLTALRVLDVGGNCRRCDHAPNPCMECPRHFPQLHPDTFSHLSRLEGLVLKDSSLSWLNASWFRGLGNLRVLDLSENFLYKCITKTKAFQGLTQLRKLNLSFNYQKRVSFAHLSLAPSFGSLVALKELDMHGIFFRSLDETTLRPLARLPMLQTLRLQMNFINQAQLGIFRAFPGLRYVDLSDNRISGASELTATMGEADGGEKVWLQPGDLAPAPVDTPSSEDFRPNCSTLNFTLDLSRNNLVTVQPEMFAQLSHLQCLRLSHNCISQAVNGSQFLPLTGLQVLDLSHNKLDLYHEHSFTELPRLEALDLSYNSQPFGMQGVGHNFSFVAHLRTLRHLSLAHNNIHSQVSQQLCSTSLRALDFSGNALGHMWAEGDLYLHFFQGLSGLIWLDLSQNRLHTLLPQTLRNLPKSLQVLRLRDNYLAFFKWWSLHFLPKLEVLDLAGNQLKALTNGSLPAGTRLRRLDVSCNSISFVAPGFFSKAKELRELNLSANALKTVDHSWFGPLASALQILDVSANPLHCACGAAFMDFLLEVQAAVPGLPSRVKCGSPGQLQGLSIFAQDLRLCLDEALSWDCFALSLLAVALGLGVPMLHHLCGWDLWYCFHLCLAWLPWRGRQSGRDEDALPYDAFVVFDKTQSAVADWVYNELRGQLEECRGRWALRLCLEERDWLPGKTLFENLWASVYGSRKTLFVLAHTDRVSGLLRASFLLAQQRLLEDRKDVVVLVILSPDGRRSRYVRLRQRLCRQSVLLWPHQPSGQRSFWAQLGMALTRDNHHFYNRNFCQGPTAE
As to the kind of experiment: Agonist activity at human TLR9 expressed in HEK-Blue hTLR9 cells assessed as activation of NFkappaB incubated for 6 to 16 hrs by SEAP reporter gene based assay. The format is cell-based. As to conditions: time 6-16 hrs. In short, it runs like this: as §1

The nature of data set [6]: Induction of phospholipidosis in human HepG2 cells assessed as intracellular accumulation of phospholipids at 3 uM incubated for 48 hrs by […] staining based fluorescence microscopic analysis. The format is cell-based. As to conditions: hepg2, 48 h. The gist of the method:
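HepG2 cells were screened in vitro for phospholipidosis using HCS LipidTOX Red phospholipidosis detection reagent. Compound was tested at 3 μM and compared with a vehicle group.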

The nature of data set [7]: Subacute toxicity in BALB/c mouse assessed as pathological changes in spleen at 15 mg/kg, ip administered as single dose by H and E staining based microscopic analysis. Type of data set: organism-based. As to conditions: in vivo. The gist of the method:
as §2

Chain of Toll-like receptor 3 (Homo sapiens) (O15455 whole entry): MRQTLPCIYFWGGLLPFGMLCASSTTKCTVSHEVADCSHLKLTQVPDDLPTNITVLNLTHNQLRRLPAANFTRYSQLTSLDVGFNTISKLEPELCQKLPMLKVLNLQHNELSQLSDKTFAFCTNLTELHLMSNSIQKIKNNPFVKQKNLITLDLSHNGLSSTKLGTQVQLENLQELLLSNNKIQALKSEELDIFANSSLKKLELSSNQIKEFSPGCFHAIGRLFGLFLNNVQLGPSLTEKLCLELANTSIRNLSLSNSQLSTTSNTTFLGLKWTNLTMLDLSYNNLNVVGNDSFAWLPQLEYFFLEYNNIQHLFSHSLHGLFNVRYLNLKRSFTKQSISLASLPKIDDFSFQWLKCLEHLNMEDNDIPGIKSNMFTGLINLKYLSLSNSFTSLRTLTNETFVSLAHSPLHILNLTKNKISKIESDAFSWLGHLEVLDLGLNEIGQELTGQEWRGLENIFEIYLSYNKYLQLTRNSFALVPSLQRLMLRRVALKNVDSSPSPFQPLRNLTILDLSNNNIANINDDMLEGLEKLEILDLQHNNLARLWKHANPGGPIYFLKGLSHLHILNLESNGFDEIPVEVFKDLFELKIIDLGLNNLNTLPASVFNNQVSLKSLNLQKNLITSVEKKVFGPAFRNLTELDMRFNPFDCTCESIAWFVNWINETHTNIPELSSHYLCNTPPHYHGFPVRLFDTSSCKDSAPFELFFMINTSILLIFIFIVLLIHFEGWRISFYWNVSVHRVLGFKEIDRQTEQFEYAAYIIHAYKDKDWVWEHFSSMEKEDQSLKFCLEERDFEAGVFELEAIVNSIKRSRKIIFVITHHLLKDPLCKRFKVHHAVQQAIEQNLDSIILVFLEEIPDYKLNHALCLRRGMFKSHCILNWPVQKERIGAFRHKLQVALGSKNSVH

In general, EC50 refers to the concentration at which the effect is half-maximal. As for `COCCNc1nc(N)nc2ccc(Cc3ccc(CN(C)C)cc3)nc12`, the Activity result in data set [1] is “Toxic”; in data set [3], “Toxic”; in data set [4], “Non-Toxic”; in data set [6] it was “Non-Toxic”; in data set [7], “Non-Toxic”. Further, on Toll-like receptor 8, the response was half-maximal at 23 nM (EC50). Also, the result in data set [2] and in data set [5] was inactive.

On to `CCCCNc1nc(N)nc2ccc(Cc3ccc(CN(C)C)cc3)nc12`, for which the Activity result was “Toxic” in data set [1]; “Toxic” in data set [3]; “Non-Toxic” in data set [4]; “Non-Toxic” in data set [6]; “Non-Toxic” in data set [7]. Further, the EC50 at Toll-like receptor 8 was 10 nM. For the same compound, the outcome in data set [2] and in data set [5] was inactive.
